An excerpt weighted towards active compounds, which were near 4.7% of everything screened.
MC4R antag cAMP – MC4R antagonists of cAMP signaling, primary screen, cell-based, TR-FRET, antagonist arm of biased-ligand search; MC4R-expressing cells, MTII-stimulated cAMP, LANCE TR-FRET; 0.48% of 360,000 active; inhibition, % at 6.5 µM; AID 540295, 2011;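 active means inhibition above its plate's cutoff, the mean of tested wells on that plate plus 3 SD, cut at about 29% in these data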;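 further: 0% = Melanotan II alone and 100% = Melanotan II plus saturating MCL0020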
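Material: human MC4R-expressing U2OS cells. Probe or stimulus: Melanotan II challenge. Dosing: 6.5 µM single dose. Times: 30-min compound, 1-h challenge, 1-h detection, room temperature. Technique: TR-FRET with Eu-cAMP and labeled anti-cAMP, 671 nm. Replication: singlicate.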
m5-HT2A agonist – mouse Htr2a agonists via beta-arrestin recruitment, primary screen, cell-based, luminescence | CHO-K1 mHTR2A beta-arrestin complementation; percent of 30 µM serotonin response | activation, % at 7.6 µM | 0.66% of 360,000 active | AID 624169, 2012;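 active means activation above a run cutoff, the mean activation of all tested compounds plus 3 SD, cut at about 14% in these data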;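 further: 0% = plate median of compound wells and 100% = 30 µM serotonin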
Target sequence (P35363 whole entry, looked up): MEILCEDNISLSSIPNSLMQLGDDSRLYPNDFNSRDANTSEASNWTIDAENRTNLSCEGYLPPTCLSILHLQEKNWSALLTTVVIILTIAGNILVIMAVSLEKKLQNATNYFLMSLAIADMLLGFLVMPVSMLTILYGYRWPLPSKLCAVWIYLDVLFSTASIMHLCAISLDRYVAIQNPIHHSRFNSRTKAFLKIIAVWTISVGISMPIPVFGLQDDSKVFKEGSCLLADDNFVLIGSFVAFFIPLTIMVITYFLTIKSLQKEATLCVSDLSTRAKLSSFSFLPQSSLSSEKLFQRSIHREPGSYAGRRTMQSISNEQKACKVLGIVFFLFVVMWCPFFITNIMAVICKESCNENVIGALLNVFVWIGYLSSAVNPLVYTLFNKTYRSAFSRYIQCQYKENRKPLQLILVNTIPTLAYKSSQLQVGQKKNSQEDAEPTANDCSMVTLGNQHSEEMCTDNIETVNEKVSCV
AHR act – AHR activators, primary screen, cell-based, luminescence, luciferase reporter, human. Aryl hydrocarbon receptor (Homo sapiens), P35869. AHR-responsive luciferase reporter cells. activation, % at 5 µM. 2.5% of 320,000 active. AID 2796, 2010; in the data active means activation above about 47%;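 further: 0% = vehicle wells and 100% = reference agonist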
MC4R barr agon – MC4R agonists recruiting beta-arrestin, primary screen, cell-based, luminescence, agonist arm of biased-ligand search; U2OS MC4R beta-arrestin complementation; percent of melanotan II response, DMSO zero; Melanocortin receptor 4 (Homo sapiens), P32245; 0.98% of 360,000 active; activation, % at 8.9 µM;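 active means activation above a per-plate cutoff, the mean activation of sample wells on that plate plus 3 SD, cut at about 8% in these data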
FXN GAA850 act – FXN promoter activators, primary screen, cell-based, luciferase luminescence, HEK293 lucGAA850 | HEK293 lucGAA850 FXN promoter luciferase reporter, 24 h; percent of 10 µM SAHA response | activation, % at 6 µM | 0.56% of 360,000 active;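 active means activation above the average of all compounds screened plus 3 SD, cutoff fixed separately per campaign, cut at about 7.5% in these data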;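 further: 0% = DMSO wells and 100% = 10 µM SAHA wells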
An asterisk follows results filed as active; / = no result given.

SMILES	MC4R antag cAMP	m5-HT2A agonist	AHR act	MC4R barr agon	FXN GAA850 act
CCOC(=O)c1cnn(-c2cc(C)c3ccccc3n2)c1N	3	3	53*	4	2
N#Cc1c(/N=C/c2ccco2)sc2c1CCC2	-9	-1	12	-1	-2
CC1=NN(C(N)=S)C(=O)C1N=Nc1ccc(Cl)cc1 (centres undefined)	-3	-1	/	-1	3
N#Cc1ccc(-c2ccc(F)cc2)nc1Oc1ccc(F)cc1	11	0	2	9.3*	1
O=C(/C=C/Nc1ccccc1)c1ccccc1	-2	-1	2	-1	1
O=C(Nc1ccc(F)cc1)N1CCN(c2nc3ccccc3s2)CC1	14	23*	-4	-2	0
CCn1c(=S)sc2c(=O)n(CC(=O)Nc3ccc(C(C)=O)cc3)c(C)nc21	11	7	-2	1	-1
c1ccc2sc(Sc3ncnc4sccc34)nc2c1	8	-1	49*	1	-4
c1ccc(-c2nc3ccccc3o2)nc1	6	0	21	-2	0
Cc1ccc(NCc2nnc3n2CCCCC3)c(C)c1	8	3	28	-1	5
COC(=O)CCC(NS(=O)(=O)OCC(Cl)(Cl)Cl)c1ccccc1 (centres undefined)	11	6	1	1	2
Cc1cccc(NC(=O)CCSc2nnc(Cc3ccccc3)o2)c1	3	-4	2	-4	1
COc1ccc(NC(=O)COC(=O)CN2C(=O)c3ccccc3C2=O)cc1	15	-2	/	-3	1
C#Cc1cccc(NC(=O)c2ccc3c(c2)C(=O)N(Cc2cccnc2)C3=O)c1	15	-3	57*	0	-2
CNC(=O)OCc1nc(SC2CCCCO2)n(C)c1COC(=O)NC (centres undefined)	/	5	/	/	/
CC1=NN(c2nc(-c3ccc(C)cc3)cs2)C(=O)C1N=Nc1ccccc1O (centres undefined)	-5	0	51*	-2	1
CN(C)c1ccc(-c2ccnc3c2CC(C)(C(=O)NCCC(F)(F)F)O3)cc1 (centres undefined)	4	-4	/	0	-1
CNC(C)C(=O)NC(C(=O)NC(C)C(=O)Nc1cccc2ccccc12)C(C)C (centres undefined)	15	-1	/	1	-1
O=C(CCN=C1NS(=O)(=O)c2ccccc21)OCc1cccc(Cl)c1	2	1	4	-1	0
CCC(C(=O)NCCc1ccccc1OC)n1nc(C)c2c(C)n(-c3ccccc3)nc2c1=O (centres undefined)	-4	1	1	-2	-2
CCN(CC)c1ncnc2c1[nH]c1ccccc12	-5	-1	65*	-2	1
COc1cccc(CNC(=O)COC(=O)c2nc(Cl)c(Cl)c(Cl)c2Cl)c1	-16	1	0	-5	4
O=C(O)CCC1C(=O)NC(=O)CC1c1ccccc1 (centres undefined)	6	1	/	-2	0
CCSc1ncc(/C=N/Nc2ccc([N+](=O)[O-])cc2)n1C	-4	-6	-7	7	0
O=c1[nH]c(=S)[nH]c2c1C(c1cccc(C(F)(F)F)c1)OC(CCc1ccccc1)C2 (centres undefined)	/	-7	/	/	/
SMILES	MC4R antag cAMP	m5-HT2A agonist	AHR act	MC4R barr agon	FXN GAA850 act
COc1cc(NC(=O)c2ccc(OC)c([N+](=O)[O-])c2)ccc1NC(=O)c1ccco1	-1	10	50*	8	1
Cn1c(/C(C#N)=C(\O)c2ccc(Cl)s2)nc2ccccc21	6	0	65*	-2	2
COc1ccc(Br)c(C=O)c1OS(=O)(=O)c1ccc(C)cc1	-9	-1	/	-1	0
O=C(O)c1cc(N/N=C/c2ccc(-c3ccccc3)cc2)ccc1Cl	8	2	/	0	3
COc1ccc2nc(SCC(=O)NC3CCCC3)c(C)cc2c1	-4	-1	4	-2	-3
Cc1sc2nc(-c3ccncc3)[nH]c(=O)c2c1-c1ccccc1	/	/	54*	/	/
O=C1CSC(c2ccc(F)cc2)N1c1ccccc1F (centres undefined)	6	4	4	-3	-2
O=C1Nc2ccccc2O/C1=C\c1c(F)cccc1Cl	-11	-9	49*	-1	1
CC(=O)N1c2cc3ccccc3cc2N(C(C)=O)c2cc3ccccc3cc21	-6	8	/	0	1
CCOc1ccc(S(=O)(=O)NCCC(=O)NCCOc2ccccc2OC)cc1	10	0	1	2	0
CCc1ccc(-c2cc(C(=O)N/N=C/c3c[nH]c4ccccc34)[nH]n2)cc1	-6	-5	55*	2	-3
CCC(C)c1ccc(NC(=O)Nc2cccnc2)cc1 (centres undefined)	3	-15	79*	-1	5
N/C(=N\c1nc2ccccc2o1)NC(=O)c1ccc(Cl)cc1	-3	1	68*	0	3
O=C(NC(=S)NCCC1=CCCCC1)c1ccccc1Br	5	-5	50*	-1	4
CN1CCN(c2ccccc2NC(=O)c2ccc(-c3cccc(Cl)c3)o2)CC1	3	-9	61*	2	2
COc1ccc(OC)c(NC(=O)NCc2cccnc2)c1	-5	-2	58*	1	0
CC1=Nc2cc(C(=O)NCC3CCCO3)ccc2Sc2ccc(Br)cc21 (centres undefined)	-30	-3	0	-2	-2
Cc1ccc(-c2cc(-c3ccccc3)nc(N/N=C/c3cccnc3)n2)cc1	-7	-1	63*	1	1
CCOC(=O)c1c(C)n(C)c2ccc(OCC(N)=O)cc12	18	-2	70*	1	-2
CN1/C(=C\C=O)C(C)(C)c2ccccc21	2	-3	64*	-2	2
Cc1ccccc1-c1cc2nc(NCCN3CCNC3=O)n(C)c(=O)c2s1	11	1	/	1	1
O=S(=O)(c1ccc(NC(=S)Nc2ccc3c(c2)OCO3)cc1)N1CCOCC1	-8	1	74*	-2	1
CC(C)C(NC(=O)c1ccc(C(C)(C)C)cc1)C(=O)N1CCC(C(N)=O)CC1 (centres undefined)	2	-6	-1	0	1
CN1C2=NCCN2C(=O)c2cc(Cl)ccc21	7	-3	59*	-1	1

Assay outcomes from PubChem.
